Assay results reported in ChEMBL document CHEMBL4020842, “Discovery of N1-(4-((7-Cyclopentyl-6-(dimethylcarbamoyl)-7 H-pyrrolo[2,3- d]pyrimidin-2-yl)amino)phenyl)- N8-hydroxyoctanediamide as a Novel Inhibitor Targeting Cyclin-dependent Kinase 4/9 (CDK4/9) and Histone Deacetlyase1 (HDAC1) against Malignant Cancer” (J Med Chem, 2018).
pIC50: −log10 of the molar value. Values after ≈ are worked out from the molar mass of the structure shown. Active and inactive are the calls of the source. The calls are words filed in the database; no cut-off is given here.

Key:
[1] = target: Aurora kinase B/Inner centromere protein (Homo sapiens, UniProt Q96GD4); assay: Inhibition of recombinant human full length C-terminal His6-tagged Aurora B//N-terminal GST-tagged INCENP (821-end residues) expressed in baculovirus infected sf21 cells using AKRRRLSSLRA substrate in presence of [gamma33P]ATP after 10 mins by scintillation counting method
NCI-H460 [2] = assay: Induction of apoptosis in human NCI-H460 cells assessed as live cells at 5 uM after 48 hrs by annexin V-FITC/propidium iodide staining based flow cytometry (reference value: 97.3%); type: functional
NCI-H460 [3] = assay: Induction of apoptosis in human NCI-H460 cells assessed as live cells at 1 uM after 48 hrs by annexin V-FITC/propidium iodide staining based flow cytometry (reference value: 97.3%); type: functional
T47D [4] = assay: Induction of apoptosis in human T47D cells assessed as live cells at 5 uM after 48 hrs by annexin V-FITC/propidium iodide staining based flow cytometry (reference value: 85.3%); type: functional
T47D [5] = assay: Induction of apoptosis in human T47D cells assessed as necrotic cells at 1 uM after 48 hrs by annexin V-FITC/propidium iodide staining based flow cytometry (reference value: 0.8%); type: functional
T47D [6] = assay: Induction of apoptosis in human T47D cells assessed as early apoptotic cells at 10 uM after 48 hrs by annexin V-FITC/propidium iodide staining based flow cytometry (reference value: 7.7%); type: functional
T47D [7] = assay: Induction of apoptosis in human T47D cells assessed as live cells at 10 uM after 48 hrs by annexin V-FITC/propidium iodide staining based flow cytometry (reference value: 85.3%); type: functional
MDA-MB-231 [8] = assay: Induction of apoptosis in human MDA-MB-231 cells assessed as early apoptotic cells at 5 uM after 48 hrs by annexin V-FITC/propidium iodide staining based flow cytometry (reference value: 0.4%); type: functional
MDA-MB-231 [9] = assay: Induction of apoptosis in human MDA-MB-231 cells assessed as live cells at 5 uM after 48 hrs by annexin V-FITC/propidium iodide staining based flow cytometry (reference value: 98.1%); type: functional
Hep 3B2 [10] = assay: Cell cycle arrest in human Hep3B cells assessed as decrease in S-phase at 625 nM after 24 hrs by propidium iodide staining based flow cytometry; type: functional
Method in brief: (§1)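 Cells were exposed for 24 h to a range of concentrations (625 nM, 2.5 and 10 µM), with DMSO vehicle as control. They were then stained with propidium iodide and analysed by flow cytometry to obtain the percentages of cells in G0/G1, S and G2 phases.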

A549 [11] = assay: Cell cycle arrest in human A549 cells assessed as accumulation at G2 phase at 2.5 to 10 uM after 24 hrs by propidium iodide staining based flow cytometry; type: functional; method in brief: as §1
NCI-H460 [12] = assay: Cell cycle arrest in human NCI-H460 cells assessed as accumulation at G0/G1 phase at 625 nM after 24 hrs by propidium iodide staining based flow cytometry; type: functional; method in brief: as §1
[13] = target: Cyclin-dependent kinase 5/CDK5 activator 1 (Homo sapiens) (UniProt Q00535+Q15078); assay: Inhibition of recombinant human full length N-terminal 6His-tagged CDK5/N-terminal GST-tagged p35 co-expressed in baculovirus infected sf21 cells at 1 uM using histone H1 substrate in presence of [gamma33P]ATP after 10 mins by scintillation counting method relative to control
[14] = target: CDK4/Cyclin D3 (Homo sapiens) (UniProt P11802+P30281); assay: Inhibition of recombinant human full length N-terminal GST-tagged CDK4/Cyclin-D3 co-expressed in baculovirus infected sf21 cells at 1 uM using Rb substrate in presence of [gamma33P]ATP after 10 mins by scintillation counting method relative to control
[15] = target: CDK2/Cyclin A2 (Homo sapiens) (UniProt P24941+P20248); assay: Inhibition of recombinant human full length C-terminal 6His-tagged CDK2/N-terminal GST-tagged Cyclin-A co-expressed in baculovirus infected sf21 cells at 1 uM relative to control
[16] = target: Cyclin-dependent kinase 1/cyclin B1 (Homo sapiens) (UniProt P06493+P14635); assay: Inhibition of recombinant human full length C-terminal 6His-tagged CDK1/N-terminal GST-tagged Cyclin-B co-expressed in baculovirus infected sf21 cells at 1 uM using histone H1 substrate in presence of [gamma33P]ATP after 10 mins by scintillation counting method relative to control
[17] = target: Vascular endothelial growth factor receptor 3 (Homo sapiens, UniProt P35916); assay: Inhibition of recombinant human N-terminal GST-tagged FLT4 (800-end residues) expressed in baculovirus infected sf21 cells
A549 [18] = assay: Induction of apoptosis in human A549 cells assessed as early apoptotic cells at 10 uM after 48 hrs by annexin V-FITC/propidium iodide staining based flow cytometry (reference value: 0.41%); type: functional
HepG2 [19] = assay: Induction of apoptosis in human HepG2 cells assessed as late apoptotic cells at 10 uM after 48 hrs by annexin V-FITC/propidium iodide staining based flow cytometry (reference value: 0.64%); type: functional
HepG2 [20] = assay: Induction of apoptosis in human HepG2 cells assessed as late apoptotic cells at 1 uM after 48 hrs by annexin V-FITC/propidium iodide staining based flow cytometry (reference value: 0.64%); type: functional
HepG2 [21] = assay: Induction of apoptosis in human HepG2 cells assessed as early apoptotic cells at 5 uM after 48 hrs by annexin V-FITC/propidium iodide staining based flow cytometry (reference value: 0.3%); type: functional
Hep 3B2 [22] = assay: Induction of apoptosis in human Hep3B cells assessed as early apoptotic cells at 10 uM after 48 hrs by annexin V-FITC/propidium iodide staining based flow cytometry (reference value: 1.91%); type: functional
Hep 3B2 [23] = assay: Induction of apoptosis in human Hep3B cells assessed as late apoptotic cells at 10 uM after 48 hrs by annexin V-FITC/propidium iodide staining based flow cytometry (reference value: 5.25%); type: functional
MDA-MB-231 [24] = assay: Induction of apoptosis in human MDA-MB-231 cells after 48 hrs by annexin V-FITC/propidium iodide staining based flow cytometry; type: functional, cell-based
NCI-H460 [25] = assay: Induction of apoptosis in human NCI-H460 cells assessed as reduction in Bcl2 protein expression after 48 hrs by Western blot method; type: functional, cell-based
Method in brief: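 Cells were treated with or without test agent, alongside a control, for 48h. They were then lysed and analysed by Western blot for Bcl-2 protein and cleaved caspase 3.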

Hep 3B2 [26] = assay: Induction of apoptosis in human Hep3B cells assessed as caspase-3 cleavage after 48 hrs by Western blot method; type: functional, cell-based
Method in brief: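 Cells were treated with or without compound and control for 48 h, then lysed. Bcl-2 and cleaved caspase 3 were assessed by Western blot.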

Histone deacetylase 1 = Histone deacetylase 1 (Homo sapiens, UniProt Q13547); assay: Inhibition of HDAC1 in human Hep3B cells assessed as increase in p53 phosphorylation at Ser15 residue at 1 to 5 uM after 48 hrs by Western blot method; type: cell-based
[27] = Aqueous solubility in water at 1 mg using methanesulfonic acid formulation sonicated for 24 hrs and incubated under unstirred condition for 24 hrs by HPLC method; type: physicochemical
[28] = Half life in Sprague-Dawley rat at 20 mg/kg, iv administered as single dose by HPLC analysis; type: ADME, organism-based; details: in vivo
[29] = Clearance in Sprague-Dawley rat at 20 mg/kg, po administered as single dose by HPLC analysis; type: ADME, organism-based; details: in vivo

Vascular endothelial growth factor receptor 3, sequence (P35916 whole entry): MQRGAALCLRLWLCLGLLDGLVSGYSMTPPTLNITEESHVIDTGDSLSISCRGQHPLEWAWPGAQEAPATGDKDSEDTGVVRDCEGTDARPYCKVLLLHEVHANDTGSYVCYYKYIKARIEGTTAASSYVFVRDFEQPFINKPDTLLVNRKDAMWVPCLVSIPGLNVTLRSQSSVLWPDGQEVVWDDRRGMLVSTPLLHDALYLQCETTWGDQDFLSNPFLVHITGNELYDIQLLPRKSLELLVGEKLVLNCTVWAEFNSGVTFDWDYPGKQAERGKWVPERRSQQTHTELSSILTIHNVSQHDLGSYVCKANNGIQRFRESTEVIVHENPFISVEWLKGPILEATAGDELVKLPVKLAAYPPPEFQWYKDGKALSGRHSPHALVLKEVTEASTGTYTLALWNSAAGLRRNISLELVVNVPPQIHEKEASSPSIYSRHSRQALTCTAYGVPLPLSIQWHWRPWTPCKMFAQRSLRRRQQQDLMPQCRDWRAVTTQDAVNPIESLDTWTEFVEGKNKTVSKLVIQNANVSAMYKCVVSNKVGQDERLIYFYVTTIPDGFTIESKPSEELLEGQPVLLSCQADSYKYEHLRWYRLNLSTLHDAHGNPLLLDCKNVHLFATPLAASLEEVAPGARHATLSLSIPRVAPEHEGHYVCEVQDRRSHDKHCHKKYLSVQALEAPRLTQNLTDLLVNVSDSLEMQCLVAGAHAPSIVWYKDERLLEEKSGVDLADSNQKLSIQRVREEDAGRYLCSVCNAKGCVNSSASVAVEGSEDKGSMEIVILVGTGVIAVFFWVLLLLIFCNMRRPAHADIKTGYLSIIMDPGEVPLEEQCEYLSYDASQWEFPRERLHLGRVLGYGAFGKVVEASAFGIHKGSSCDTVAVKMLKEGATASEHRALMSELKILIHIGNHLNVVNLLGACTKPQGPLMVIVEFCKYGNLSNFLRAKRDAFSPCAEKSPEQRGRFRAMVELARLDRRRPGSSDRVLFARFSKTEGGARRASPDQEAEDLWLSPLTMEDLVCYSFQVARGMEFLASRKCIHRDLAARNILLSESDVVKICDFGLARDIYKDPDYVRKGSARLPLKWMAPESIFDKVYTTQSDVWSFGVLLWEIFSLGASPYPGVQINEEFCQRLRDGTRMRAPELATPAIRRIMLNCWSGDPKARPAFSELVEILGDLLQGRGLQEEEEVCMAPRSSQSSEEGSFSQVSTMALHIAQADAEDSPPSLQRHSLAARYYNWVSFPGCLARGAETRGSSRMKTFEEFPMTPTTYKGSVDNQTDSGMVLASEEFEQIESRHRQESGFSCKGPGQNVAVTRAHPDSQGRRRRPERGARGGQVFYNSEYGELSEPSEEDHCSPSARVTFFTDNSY
Cyclin-dependent kinase 5/CDK5 activator 1 (Homo sapiens), sequence (Q00535 whole entry): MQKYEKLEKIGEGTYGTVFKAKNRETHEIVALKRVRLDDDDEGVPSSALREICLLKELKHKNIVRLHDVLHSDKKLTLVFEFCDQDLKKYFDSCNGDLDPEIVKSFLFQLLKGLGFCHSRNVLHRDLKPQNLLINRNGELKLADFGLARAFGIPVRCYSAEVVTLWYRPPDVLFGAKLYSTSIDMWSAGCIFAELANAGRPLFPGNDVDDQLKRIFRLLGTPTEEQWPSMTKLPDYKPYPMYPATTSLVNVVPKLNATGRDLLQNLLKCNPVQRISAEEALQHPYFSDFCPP
Cyclin-dependent kinase 5/CDK5 activator 1 (Homo sapiens), sequence (Q15078 99-307 partner limits assumed): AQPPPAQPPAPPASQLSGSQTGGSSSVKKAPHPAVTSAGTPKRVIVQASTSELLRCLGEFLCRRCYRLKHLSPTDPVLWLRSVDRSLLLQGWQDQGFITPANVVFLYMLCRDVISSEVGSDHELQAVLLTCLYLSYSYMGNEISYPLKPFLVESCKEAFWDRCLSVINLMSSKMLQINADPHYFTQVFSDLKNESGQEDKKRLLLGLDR
Aurora kinase B/Inner centromere protein, sequence (Q96GD4 whole entry): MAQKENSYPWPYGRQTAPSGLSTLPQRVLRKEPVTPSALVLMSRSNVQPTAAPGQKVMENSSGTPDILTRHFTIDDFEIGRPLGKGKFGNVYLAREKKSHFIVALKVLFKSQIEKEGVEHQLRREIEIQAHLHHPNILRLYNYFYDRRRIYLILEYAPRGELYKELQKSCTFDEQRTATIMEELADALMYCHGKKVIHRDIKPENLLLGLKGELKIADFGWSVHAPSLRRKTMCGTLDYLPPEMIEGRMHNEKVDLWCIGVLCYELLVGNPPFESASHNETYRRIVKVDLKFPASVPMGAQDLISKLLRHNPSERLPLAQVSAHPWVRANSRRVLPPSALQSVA
Aurora kinase B/Inner centromere protein, sequence (Q9NQS7 whole entry, further chain): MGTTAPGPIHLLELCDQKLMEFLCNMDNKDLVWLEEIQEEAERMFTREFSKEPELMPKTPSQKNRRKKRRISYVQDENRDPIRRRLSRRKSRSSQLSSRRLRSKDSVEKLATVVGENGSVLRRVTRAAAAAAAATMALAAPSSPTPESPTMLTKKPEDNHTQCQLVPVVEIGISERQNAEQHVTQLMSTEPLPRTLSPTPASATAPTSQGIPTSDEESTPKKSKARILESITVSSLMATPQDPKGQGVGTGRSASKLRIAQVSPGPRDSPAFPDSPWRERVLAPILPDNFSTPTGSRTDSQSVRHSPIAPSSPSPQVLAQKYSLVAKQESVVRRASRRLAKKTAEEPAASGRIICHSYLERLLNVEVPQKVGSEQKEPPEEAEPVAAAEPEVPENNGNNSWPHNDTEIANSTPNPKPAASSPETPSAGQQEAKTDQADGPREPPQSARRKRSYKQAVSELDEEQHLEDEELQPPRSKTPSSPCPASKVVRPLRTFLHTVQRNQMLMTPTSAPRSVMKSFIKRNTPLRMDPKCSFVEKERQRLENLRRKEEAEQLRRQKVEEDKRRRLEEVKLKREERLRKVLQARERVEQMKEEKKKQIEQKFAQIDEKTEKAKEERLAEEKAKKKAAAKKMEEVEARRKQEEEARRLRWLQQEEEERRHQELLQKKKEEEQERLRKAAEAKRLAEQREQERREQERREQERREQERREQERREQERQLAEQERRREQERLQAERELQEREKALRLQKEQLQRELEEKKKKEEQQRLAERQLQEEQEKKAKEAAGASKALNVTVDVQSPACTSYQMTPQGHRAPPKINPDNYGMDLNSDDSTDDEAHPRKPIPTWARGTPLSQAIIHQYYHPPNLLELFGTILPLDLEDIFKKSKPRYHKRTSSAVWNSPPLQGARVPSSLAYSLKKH
Histone deacetylase 1, sequence (Q13547 whole entry): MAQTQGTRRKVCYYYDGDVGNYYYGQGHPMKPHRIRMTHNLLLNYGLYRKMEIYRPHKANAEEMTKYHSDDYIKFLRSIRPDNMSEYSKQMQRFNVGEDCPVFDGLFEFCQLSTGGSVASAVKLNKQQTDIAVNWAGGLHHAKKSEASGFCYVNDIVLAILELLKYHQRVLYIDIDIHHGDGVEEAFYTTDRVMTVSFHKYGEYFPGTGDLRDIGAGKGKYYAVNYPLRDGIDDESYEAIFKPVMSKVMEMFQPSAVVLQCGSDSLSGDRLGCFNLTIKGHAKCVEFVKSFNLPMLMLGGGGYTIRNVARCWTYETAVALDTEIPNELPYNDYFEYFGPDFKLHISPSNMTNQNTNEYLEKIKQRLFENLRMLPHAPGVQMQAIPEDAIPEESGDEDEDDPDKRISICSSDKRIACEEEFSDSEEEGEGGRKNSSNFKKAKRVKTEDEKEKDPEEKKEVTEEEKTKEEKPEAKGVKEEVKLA
Cyclin-dependent kinase 1/cyclin B1 (Homo sapiens), sequence (P06493 whole entry, looked up): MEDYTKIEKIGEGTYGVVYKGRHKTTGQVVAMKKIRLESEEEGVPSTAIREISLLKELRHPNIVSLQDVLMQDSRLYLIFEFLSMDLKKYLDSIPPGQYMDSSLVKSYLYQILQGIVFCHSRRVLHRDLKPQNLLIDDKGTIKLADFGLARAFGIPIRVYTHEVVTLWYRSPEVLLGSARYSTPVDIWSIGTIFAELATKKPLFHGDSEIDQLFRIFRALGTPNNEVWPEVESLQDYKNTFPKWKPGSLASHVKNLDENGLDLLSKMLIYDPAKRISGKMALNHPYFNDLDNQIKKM
Cyclin-dependent kinase 1/cyclin B1 (Homo sapiens), sequence (P14635 whole entry, looked up): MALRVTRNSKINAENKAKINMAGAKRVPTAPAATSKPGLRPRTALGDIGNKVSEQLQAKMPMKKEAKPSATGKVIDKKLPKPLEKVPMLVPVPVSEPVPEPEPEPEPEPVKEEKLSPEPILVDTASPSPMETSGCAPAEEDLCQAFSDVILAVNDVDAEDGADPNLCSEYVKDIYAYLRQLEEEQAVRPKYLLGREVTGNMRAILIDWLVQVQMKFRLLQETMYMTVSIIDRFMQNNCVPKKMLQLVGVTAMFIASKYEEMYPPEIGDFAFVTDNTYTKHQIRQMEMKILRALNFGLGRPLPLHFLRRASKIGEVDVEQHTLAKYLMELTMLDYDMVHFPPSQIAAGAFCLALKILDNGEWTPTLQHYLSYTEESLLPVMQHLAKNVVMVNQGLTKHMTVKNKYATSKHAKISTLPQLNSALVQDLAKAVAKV

## CN(C)C(=O)c1cc2cnc(Nc3ccc(NC(=O)CCCCCCC(=O)NO)cc3)nc2n1C1CCCC1
[1]
  pIC50: 7.72
NCI-H460 [2]
  Activity: 88.9%
NCI-H460 [3]
  Activity: 97%
T47D [4]
  Activity: 76.5%
T47D [5]
  Activity: 6.7%
T47D [6]
  Activity: 37.1%
T47D [7]
  Activity: 43.2%
MDA-MB-231 [8]
  Activity: 2.57%
MDA-MB-231 [9]
  Activity: 90.3%
Hep 3B2 [10]
  Activity: Active
A549 [11]
  Activity: Active
NCI-H460 [12]
  Activity: Active
[13]
  inhibition: 72%
[14]
  inhibition: 101%
[15]
  inhibition: 71%
[16]
  inhibition: 55%
[17]
  pIC50: 7.37
A549 [18]
  Activity: 5.95%
HepG2 [19]
  Activity: 11.7%
HepG2 [20]
  Activity: 6.07%
HepG2 [21]
  Activity: 7.31%
Hep 3B2 [22]
  Activity: 8.15%
Hep 3B2 [23]
  Activity: 15%
MDA-MB-231 [24]
  Activity: Dose-dependent effect
NCI-H460 [25]
  Activity: Active
Hep 3B2 [26]
  Activity: Active
Histone deacetylase 1
  inhibition: Active
[27]
  solubility at 24 h: 526 µg/mL (≈ 982 µM)
[28]
  half-life: 10.8 h
[29]
  CL/F: 344 mL/min/kg
